Data taken from ChEMBL document CHEMBL3351236, “Prodrug oncrasin-266 improves the stability, pharmacokinetics, and safety of NSC-743380” (Bioorg Med Chem, 2014).
Calls of active or inactive are those of the source. No cut-off for these calls is given here.

Legend:
[1] = Pro-drug conversion in pH 7.4 PBS solution assessed as oncrasin-72 release at 0.5 mg/ml by HPLC method; assay type: ADME; settings: buffer, TDE = time-dependent effect
How it was run: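 Stock in DMSO/acetonitrile was diluted in PBS pH 7.4 to 0.5 mg/ml, with final 12% DMSO and 18% acetonitrile. Incubated at 37°C for up to 24 h. Aliquots taken at 0.5, 1, 3, 6 and 24 h were held at −20°C, then diluted 50-fold in acetonitrile for HPLC. One of two experiments shown.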

[2] = tested on: Mus musculus; assay: Toxicity in Balb/c mouse assessed as changes in blood cell parameters at 150 mg/kg, ip dosed daily for 3 days using compound formulated in Solutol HS15 and ethyl alcohol measured after 48 hrs; assay type: organism-based; design: dose 150 mg/kg, route intraperitoneal; settings: in vivo
[3] = tested on: Intestine; assay: Drug level in intestine of Balb/c mouse xenografted with human Calu3 cells assessed as aldehyde metabolite level at 60 mg/kg, iv using compound formulated in Solutol HS15 and ethyl alcohol measured after 24 hrs by HPLC/MS method; assay type: ADME, organism-based, Calu-3; design: dose 60 mg/kg, route intravenous; settings: in vivo
How it was run: (§1)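 Nude mice bearing subcutaneous Calu3 xenografts, 1 mouse per treatment group. Organs and tumor were taken 24 h later and kept at −80°C, then homogenized in methanol (50 mg/ml) on ice. Homogenate was extracted with acetonitrile containing 0.2% formic acid plus an internal standard, centrifuged, and the supernatant analyzed by HPLC/MS.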

[4] = Stability in powder form in non-evacuated chambers at 37 degC after 1 to 14 days by HPLC method; assay type: physicochemical
How it was run: (§2)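 Powders were kept at 4°C, room temperature (21°C) or 37°C and sampled for up to 90 days. Each aliquot was dissolved in DMSO, diluted with 9 volumes acetonitrile, and analyzed by HPLC for purity.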

[5] = Stability in injectable solution with Solutol HS15 and ethyl alcohol and 0.9% NaCl assessed as drug hydrolysis within 7 hrs at room temperature by HPLC method; assay type: physicochemical; settings: injectable solution; read-out: Drug degradation
[6] = tested on: Mus musculus; assay: Toxicity in Balb/c mouse assessed as serum ALT level at 150 mg/kg, ip dosed daily for 3 days using compound formulated in Solutol HS15 and ethyl alcohol measured on day 6; assay type: organism-based; design: dose 150 mg/kg, route intraperitoneal; settings: in vivo, 72 h
[7] = Drug level in liver of Balb/c mouse xenografted with human Calu3 cells at 60 mg/kg, iv using compound formulated in Solutol HS15 and ethyl alcohol measured after 24 hrs by HPLC/MS method; assay type: ADME, organism-based, Calu-3; design: dose 60 mg/kg, route intravenous; settings: read-out: Drug uptake; how it was run: as §1
[8] = tested on: Liver; assay: Drug level in liver of Balb/c mouse xenografted with human Calu3 cells assessed as aldehyde metabolite level at 60 mg/kg, iv using compound formulated in Solutol HS15 and ethyl alcohol measured after 24 hrs by HPLC/MS method; assay type: ADME, organism-based, Calu-3; design: dose 60 mg/kg, route intravenous; settings: in vivo; how it was run: as §1
[9] = Stability in stock solution with Solutol HS15 and ethyl alcohol solvent at 4 degC by HPLC method; assay type: physicochemical
How it was run: (§3)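 Stock solutions were made by dissolving compound in 75% (w/v) Solutol HS15 in ethanol (about 20% v/v ethanol). Final concentrations were 8 mg/ml for prodrug and 5 mg/ml for parent. Stocks were stored at 4°C or room temperature; aliquots were frozen at −20°C before HPLC.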

[10] = Stability in powder form in non-evacuated chambers at 37 degC after 90 days by HPLC method; assay type: physicochemical; settings: read-out: Stability; how it was run: as §2
[11] = Stability in injectable solution with Solutol HS15 and ethyl alcohol and 0.9% NaCl assessed as drug hydrolysis within 7 hrs at 37 degC by HPLC method; assay type: physicochemical; settings: read-out: Drug degradation
[12] = tested on: Liver; assay: Drug level in liver of Balb/c mouse xenografted with human Calu3 cells assessed as oncrasin-72 level at 60 mg/kg, iv using compound formulated in Solutol HS15 and ethyl alcohol measured after 24 hrs by HPLC/MS method; assay type: ADME, organism-based, Calu-3; design: dose 60 mg/kg, route intravenous; settings: in vivo; how it was run: as §1
[13] = tested on: Mus musculus; assay: Toxicity in Balb/c mouse assessed as serum ALP level at 25 mg/kg, ip dosed daily for 8 days using compound formulated in Solutol HS15 and ethyl alcohol measured on day 6; assay type: organism-based; design: dose 25 mg/kg, route intraperitoneal; settings: in vivo, 192 h
[14] = tested on: Tumour; assay: Drug level in tumor of Balb/c mouse xenografted with human Calu3 cells assessed as aldehyde metabolite level at 60 mg/kg, iv using compound formulated in Solutol HS15 and ethyl alcohol measured after 24 hrs by HPLC/MS method; assay type: ADME, organism-based, Neoplasm, Calu-3; design: dose 60 mg/kg, route intravenous; settings: in vivo; how it was run: as §1
[15] = tested on: Calu-3; assay: Anticancer activity against human Calu3 cells at 0.03 to 30 uM by sulforhodamine B assay; assay type: functional, cell-based
How it was run: (§4)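 Sulforhodamine B viability assay on lung cancer cells exposed to a range of compound concentrations for 3 days. Untreated reference: DMSO-treated cells set as 100. Values are mean ± SD of quadruplicate wells.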

[16] = tested on: Mus musculus; assay: Toxicity in Balb/c mouse assessed as mortality level at 300 mg/kg, ip using compound formulated in Solutol HS15 and ethyl alcohol measured after 1 day; assay type: organism-based; design: dose 300 mg/kg, route intraperitoneal; settings: in vivo, 24 h
How it was run: (§5)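 Acute toxicity: 3 Balb/c mice (7–8 weeks) per group, given i.p. 300 mg/kg on day 1 and again on day 2. Deaths were recorded by day; survivors were followed for 2 weeks.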

[17] = tested on: NCI-H1299; assay: Anticancer activity against human H1299 cells at 0.03 to 30 uM by sulforhodamine B assay; assay type: functional, cell-based; how it was run: as §4
[18] = tested on: Mus musculus; assay: Half life in Balb/c mouse assessed as oncrasin-72 release at 25 mg/kg, iv using compound formulated in Solutol HS15 and ethyl alcohol by HPLC/MS method; assay type: ADME, organism-based; design: dose 25 mg/kg, route intravenous; settings: in vivo
How it was run: (§6)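 Balb/c mice received 25 mg/kg by tail vein in Solutol HS15/ethanol vehicle. Blood was drawn from the tail vein at 0, 1, 2, 3.5, 7 and 24 h, 3 mice per time point, into lithium-heparin tubes. Plasma (50 µl) was precipitated with 150 µl acetonitrile containing 0.2% formic acid and internal standard, iced 15 min, centrifuged, and the supernatant analyzed by HPLC/MS for parent and released drug.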

[19] = tested on: Mus musculus; assay: Toxicity in Balb/c mouse assessed as serum ALT level at 25 mg/kg, ip dosed daily for 8 days using compound formulated in Solutol HS15 and ethyl alcohol measured on day 6; assay type: organism-based; design: dose 25 mg/kg, route intraperitoneal; settings: in vivo, 192 h
[20] = tested on: Tumour; assay: Drug level in tumor of Balb/c mouse xenografted with human Calu3 cells assessed as oncrasin-72 level at 60 mg/kg, iv using compound formulated in Solutol HS15 and ethyl alcohol measured after 24 hrs by HPLC/MS method; assay type: ADME, organism-based, Neoplasm, Calu-3; design: dose 60 mg/kg, route intravenous; settings: in vivo; how it was run: as §1
[21] = tested on: Mus musculus; assay: Toxicity in Balb/c mouse assessed as serum AST level at 150 mg/kg, ip dosed daily for 3 days using compound formulated in Solutol HS15 and ethyl alcohol measured on day 6; assay type: organism-based; design: dose 150 mg/kg, route intraperitoneal; settings: in vivo, 72 h
[22] = tested on: Lung; assay: Drug level in lung of Balb/c mouse xenografted with human Calu3 cells assessed as aldehyde metabolite level at 60 mg/kg, iv using compound formulated in Solutol HS15 and ethyl alcohol measured after 24 hrs by HPLC/MS method; assay type: ADME, organism-based, Calu-3; design: dose 60 mg/kg, route intravenous; settings: in vivo; how it was run: as §1
[23] = tested on: Mus musculus; assay: Toxicity in Balb/c mouse assessed as serum ALP level at 150 mg/kg, ip dosed daily for 3 days using compound formulated in Solutol HS15 and ethyl alcohol measured on day 6; assay type: organism-based; design: dose 150 mg/kg, route intraperitoneal; settings: in vivo, 72 h
[24] = tested on: Kidney; assay: Drug level in kidney of Balb/c mouse xenografted with human Calu3 cells assessed as aldehyde metabolite level at 60 mg/kg, iv using compound formulated in Solutol HS15 and ethyl alcohol measured after 24 hrs by HPLC/MS method; assay type: ADME, organism-based, Calu-3; design: dose 60 mg/kg, route intravenous; settings: in vivo; how it was run: as §1
[25] = tested on: NCI-H157; assay: Anticancer activity against human NCI-H157 cells at 0.03 to 30 uM by sulforhodamine B assay; assay type: functional, cell-based; how it was run: as §4
[26] = tested on: Mus musculus; assay: Toxicity in Balb/c mouse assessed as survival at 300 mg/kg, ip using compound formulated in Solutol HS15 and ethyl alcohol; assay type: organism-based; design: dose 300 mg/kg, route intraperitoneal; settings: in vivo; how it was run: as §5
[27] = Stability in powder form in non-evacuated chambers at 4 degC by HPLC method; assay type: physicochemical; how it was run: as §2
[28] = tested on: Kidney; assay: Drug level in kidney of Balb/c mouse xenografted with human Calu3 cells assessed as oncrasin-72 level at 60 mg/kg, iv using compound formulated in Solutol HS15 and ethyl alcohol measured after 24 hrs by HPLC/MS method; assay type: ADME, organism-based, Calu-3; design: dose 60 mg/kg, route intravenous; settings: in vivo; how it was run: as §1
[29] = Stability in powder form in non-evacuated chambers at room temperature by HPLC method; assay type: physicochemical; how it was run: as §2
[30] = Stability in stock solution with Solutol HS15 and ethyl alcohol solvent at room temperature by HPLC method; assay type: physicochemical; how it was run: as §3
[31] = tested on: Mus musculus; assay: Toxicity in Balb/c mouse assessed as histopathological changes in liver at 150 mg/kg, ip dosed once using compound formulated in Solutol HS15 and ethyl alcohol measured after 48 hrs; settings: in vivo
[32] = tested on: Lung; assay: Drug level in lung of Balb/c mouse xenografted with human Calu3 cells assessed as oncrasin-72 level at 60 mg/kg, iv using compound formulated in Solutol HS15 and ethyl alcohol measured after 24 hrs by HPLC/MS method; assay type: ADME, organism-based, Calu-3; design: dose 60 mg/kg, route intravenous; settings: in vivo; how it was run: as §1
[33] = tested on: NCI-H460; assay: Anticancer activity against human H460 cells at 0.03 to 30 uM by sulforhodamine B assay; assay type: functional, cell-based; how it was run: as §4
[34] = tested on: Spleen; assay: Drug level in spleen of Balb/c mouse xenografted with human Calu3 cells assessed as aldehyde metabolite level at 60 mg/kg, iv using compound formulated in Solutol HS15 and ethyl alcohol measured after 24 hrs by HPLC/MS method; assay type: ADME, organism-based, Calu-3; design: dose 60 mg/kg, route intravenous; settings: in vivo; how it was run: as §1
[35] = tested on: Mus musculus; assay: Toxicity in Balb/c mouse assessed as serum AST level at 25 mg/kg, ip dosed daily for 8 days using compound formulated in Solutol HS15 and ethyl alcohol; settings: in vivo, 192 h
[36] = tested on: Mus musculus; assay: Toxicity in Balb/c mouse assessed as mortality at 150 mg/kg, ip dosed daily for 3 days using compound formulated in Solutol HS15 and ethyl alcohol measured on day 5; assay type: organism-based; design: dose 150 mg/kg, route intraperitoneal; settings: in vivo, 72 h
[37] = tested on: Plasma; assay: Pro-drug conversion in human plasma assessed as oncrasin-72 release by HPLC method; assay type: ADME, cell-free
[38] = Half life in Balb/c mouse at 25 mg/kg, iv using compound formulated in Solutol HS15 and ethyl alcohol by HPLC/MS method; assay type: ADME, organism-based; design: dose 25 mg/kg, route intravenous; settings: in vivo; how it was run: as §6

O=C(CC1CCCCC1)OCc1cn(Cc2cccc(Cl)c2)c2ccccc12
Drug metabolism [1]: tde
Activity [2]: Non-toxic
Drug uptake [3]: 5.9 µg/g
Stability [4]: Stable
degraded at 7 h [5]: 10%
Activity [6]: 115.5 U/L
concentration at 24 h [7]: 157000 ng/g
Drug uptake [8]: 14.9 µg/g
Stability [9]: 4 weeks
remaining at 2160 h [10]: < 5%
degraded at 7 h [11]: > 10%
Drug uptake [12]: 12.6 µg/g
Activity [13]: 76 U/L
Drug uptake [14]: 4.4 µg/g
Activity [15]: Active
Activity [16]: Toxic
Activity [17]: inactive
t1/2 [18]: 1.25 h
Activity [19]: 36.3 U/L
Drug uptake [20]: 4.7 µg/g
Activity [21]: 325.5 U/L
Drug uptake [22]: 68.4 µg/g
Activity [23]: 50 U/L
Drug uptake [24]: 26.5 µg/g
Activity [25]: Active
Survival [26]: 2 weeks
Stability [27]: 90 days
Drug uptake [28]: 7.3 µg/g
Stability [29]: 90 days
Stability [30]: 2 weeks
Activity [31]: Non-toxic
Drug uptake [32]: 7.7 µg/g
Activity [33]: Active
Drug uptake [34]: 34 µg/g
Activity [35]: 94 U/L
Activity [36]: Non-toxic
Drug metabolism [37]: metabolite_detected
half-life [38]: 1 h
